WT yeast gro inh: growth inhibition of WT yeast, mitochondrial fusion screen | mitochondrial fusion phenotypic screen, WT strain | inhibition, % at 10 µM | 190,000 tested, 2.1% active | AID 1362; in the data active = inhibition above about 58%; tested in S. cerevisiae
Cl transport mod: modulates chloride dependent transport by human KCC2; KCC2 cells, thallium flux FluoZin-2 fluorescence; B-score of Tl+ flux slope (higher = more flux/activation; lower = inhibition) at 10 µM; 190,000 tested, 2.2% active; AID 1456;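 active = thallium flux slope and its plate-corrected score both differing from the plate sample mean at a set confidence after two filtering rounds, in either direction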;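 also: slope of fluorescence scaled to starting intensity during 10 to 20 s after thallium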
Autophagy mod: modulators of autophagy; AID 463193; calls only at 10 µM (by protocol); 190,000 tested, 0.98% active; MEF GFP-LC3 puncta imaging; test concentration mostly 10 µM;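 active = percentage of spot-positive cells more than 3 SD above its plate mean, without a fluorescence outlier flag or 80% toxicity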
Rad51 HR inh: blocks human Rad51 in homologous recombination. Q06609. hRad51 DNA strand exchange, fluorescence dequenching. inhibition, % at 10 µM. 200,000 tested, 0.085% active;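 active = inhibition above 40% at the single screening dose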
Target sequence (Q06609 whole entry, looked up): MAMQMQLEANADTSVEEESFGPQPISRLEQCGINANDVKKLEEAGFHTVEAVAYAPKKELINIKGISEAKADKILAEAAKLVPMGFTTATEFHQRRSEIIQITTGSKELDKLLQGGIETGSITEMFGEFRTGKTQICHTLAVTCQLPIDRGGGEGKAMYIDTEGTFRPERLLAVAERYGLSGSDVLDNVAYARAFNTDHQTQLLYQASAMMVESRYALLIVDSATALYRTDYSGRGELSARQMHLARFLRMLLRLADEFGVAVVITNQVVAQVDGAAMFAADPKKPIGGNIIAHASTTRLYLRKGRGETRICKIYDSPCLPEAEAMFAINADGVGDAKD
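Material: human Rad51–ssDNA filaments; Probe or stimulus: labelled 47-mer dsDNA for strand exchange; Doses: single 10 µM dose; Incubation: 37 °C 15-min filament assembly, 30-min compound preincubation, 15-min exchange; Technique: FRET fluorescence dequenching, excitation 485 nm, emission 520 nm; Measure: Fluorescence-based percent inhibition, control- and blank-normalised; Benchmarks: plate control and blank wells.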
Insulin prom up: MIN6 insulin promoter up-regulation; MIN6 insulin promoter-GFP reporter, high-content imaging; active compounds read high; z-score at 5 µM; 190,000 tested, 0.3% active; AID 1625;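 active = z-score above 3 at 5 µM with at least 500 cells counted in the well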
SKKanGAS inh: SKKanGAS growth inhibition | S. pyogenes SKKanGAS, kanamycin growth, BacTiter-Glo, 6 h | inhibition, % at 7.5 µM | 300,000 tested, 1.3% active | AID 1662;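 active = mean replicate score, as percent of positive control median, at least 50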;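 also: strain carries kanamycin resistance gene driven by streptokinase promoter and grows in 40 µg/ml kanamycin; loss of luminescence reflects streptokinase promoter inhibition or plain growth inhibition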
Numbers stand for hits; i = inactive; nt = no result shown; + = active, no number. In the library only some 4.2% were active in any assay of this set; here they are far more common.

SMILES	WT yeast gro inh	Cl transport mod	Autophagy mod	Rad51 HR inh	Insulin prom up	SKKanGAS inh
CCC(C)(C)NC(=O)C(c1ccc(C)cc1)N(Cc1cccs1)C(=O)c1ccc2c(c1)OCCO2 (centres undefined)	73.7	i	i	nt	i	i
C(=N/Nc1nc(-c2ccccc2)cc(-c2ccccc2)n1)/c1cccnc1	68	i	i	i	i	i
CC(=O)n1cc([C@H]2C=C(C(=O)Nc3ccccc3)O[C@@H](OCCCCO)C2)c2ccccc21	i	-5.1	i	i	i	i
Nc1ccc2nc(-c3cccc(-c4nc5ccc(N)cc5[nH]4)c3)[nH]c2c1	nt	nt	nt	nt	nt	i
CC1=C(C(=O)Nc2ccccc2C(F)(F)F)C(c2sccc2C)NC(=S)N1 (centres undefined)	i	i	i	i	i	i
N#CC1=C(N)NC(SCC(=O)Nc2ccc(Br)cc2)=C(C#N)C12CCCCC2	i	-4.91	i	i	i	i
Cn1nnnc1SC1CC(=O)N(c2ccccc2)C1=O (centres undefined)	i	i	i	nt	i	i
C=CCN(CC=C)C(=S)NC(=O)c1ccc([N+](=O)[O-])cc1	i	45.5	i	i	i	i
CC(C)Cc1nnc(NC(=O)CCC(=O)N2CCN(c3ccccc3)CC2)s1	nt	nt	nt	nt	nt	103
O=C(COc1ccc2ccccc2c1)NNC(=O)c1ccc([N+](=O)[O-])cc1	i	i	i	i	i	i
CC(C)NC(=S)NC(=O)c1ccc(-c2ccccc2)cc1	66.9	i	i	i	i	i
Cc1cccc(C(=O)NC(=S)NNC(=O)COc2c(C)cccc2C)c1	i	37	i	nt	i	107
Cc1cc(NS(=O)(=O)c2ccc(NC(=O)c3ccco3)cc2)nc(C)n1	i	i	i	i	i	i
CC(=O)Oc1ccc(C(=O)Nc2cccc(C(=O)c3ccc(C)c(C)c3)c2)cc1	nt	nt	nt	nt	nt	i
Nc1nc(CSc2nnnn2-c2ccccc2)nc(N2CCCc3ccccc32)n1	60	i	i	i	nt	nt
CC(C(=O)NC(C)(C)C)N(C(=O)CS(=O)CC(=O)Nc1ccc(F)cc1)C1CCCC1 (centres undefined)	nt	nt	nt	nt	nt	i
O=C(c1cc(-c2ccncc2)nc2ccc(Cl)cc12)N1CCN(Cc2ccc3c(c2)OCO3)CC1	i	i	i	i	i	i
CC(=O)c1ccc(NC(=S)NC(C)CCc2ccccc2)cc1 (centres undefined)	i	i	i	nt	i	i
Cc1ccc(NC(=S)NC(C)CCc2ccccc2)cc1C (centres undefined)	67.5	i	i	i	i	i
CCCn1c(SCC(=O)N2CCN(c3ccccc3)CC2)nc2ccccc2c1=O	i	i	i	i	i	i
CCc1ccc(C2C(C#N)=C(N)SC(N)=C2C#N)cc1	i	7.91	i	i	i	i
Cc1cc(NC(=O)CSc2nc3c(sc4ccccc43)c(=O)n2CCc2ccccc2)n[nH]1	i	i	i	i	i	i
Cc1sc2ncnc(Sc3nnnn3-c3ccccc3)c2c1C	i	i	i	i	i	i
Cc1cc2nc(/N=C(\N)NC(=O)C(C)C)nc(C)c2cc1C	nt	i	nt	i	i	52.8
CC1=CC(C2CC(=O)N(c3ccc(C)cc3)C2=O)CC2C(=O)N(c3ccc(C)cc3)C(=O)C12 (centres undefined)	i	i	i	i	i	i
SMILES	WT yeast gro inh	Cl transport mod	Autophagy mod	Rad51 HR inh	Insulin prom up	SKKanGAS inh
Cc1cccc(NC(=O)c2cc(S(=O)(=O)N(C)c3ccc(F)cc3)ccc2Cl)n1	nt	nt	nt	nt	nt	i
Cc1c(/C=N/Nc2nc3ccccc3[nH]2)c2ccccc2n1C	nt	i	nt	i	nt	88.2
O=C(CSc1nnc(CNc2ccc(F)cc2)o1)N1CCN(C(=O)c2ccco2)CC1	i	i	i	i	nt	i
CCOc1ccc(NC(=O)/C=C/c2ccc(OC)cc2)c([N+](=O)[O-])c1	i	i	+	i	i	i
Cc1nc2c(C(=O)NCCC(C)C)c[nH]n2c(=O)c1Cc1ccccc1F	i	i	i	i	i	93
Cc1ccccc1C(=O)Oc1cccc(Nc2ncnc3ccccc23)c1	nt	i	i	i	nt	75
Oc1c(Cl)cc(Cl)c2c1NCCC2	i	14	i	nt	i	69
CC(C)C[C@H](NC(=O)C1CCN(S(=O)(=O)c2ccccc2)CC1)C(=O)NCc1ccccn1	nt	nt	nt	nt	nt	i
CC(=O)c1ccc(-n2c(C)ccc2-c2ccccc2)cc1	62	i	i	i	nt	i
O=C(c1ccc(C#Cc2ccccc2)o1)N1CCN(c2ccccn2)CC1	69	nt	i	i	i	i
CCCCn1c(-c2csc3c2CCC(C)C3)n[nH]c1=S (centres undefined)	75.8	22.4	i	i	i	i
NC1=NC(=O)/C(=C\c2ccsc2)S1	i	i	i	i	i	i
Cc1ccc(F)c(NC(=O)/C(C#N)=C(\O)c2ccc(C(C)(C)C)cc2)c1	i	-5.63	i	i	i	59.1
CC(=O)c1cc(CN2CCC(C(=O)Nc3ccc(-n4nc(C)cc4C)cc3)CC2)cs1	nt	nt	nt	nt	nt	i
CC(C)CN1C(=S)SC(C)(C)C1n1oc(=O)n(-c2ccc(Cl)cc2)c1=O (centres undefined)	i	nt	i	i	nt	70.9
COc1ccc(/C=C2/Sc3ccc(C(=O)N4CCc5ccccc5C4)cc3NC2=O)cc1	i	i	i	i	i	102
CC(C)c1ccc(NC(=S)N(C)CCc2ccccn2)cc1	74	i	i	i	i	i
CC(OC(=O)Cc1c(F)cccc1Cl)C(=O)NC1(C#N)CCCCC1 (centres undefined)	nt	nt	nt	nt	nt	i
Cc1ccc(OCCCCNC2CCCC(C)C2C)c(C)c1 (centres undefined)	63	i	i	i	i	i
CC(=O)Cc1nsc(NC(=O)c2ccc(-c3ccc(Cl)c(Cl)c3)o2)n1	69.2	i	i	i	i	i
COCCn1c(SC(C)C(=O)Nc2ccc(N3CCOCC3)cc2)nnc1-c1ccncc1 (centres undefined)	nt	nt	nt	nt	nt	i
CCc1c(C2(O)CCCCC2)[nH]c2c(C(=O)OC)cc(Cl)cc12	nt	nt	nt	nt	nt	99.8
CC(=O)Oc1ccc(C(=O)Nc2ccc(S(=O)(=O)N3CCOCC3)cc2)cc1	nt	nt	nt	nt	nt	i
CC(CN1C(C)CCCC1C)OC(=O)c1ccc(Cl)cc1Cl (centres undefined)	i	i	+	i	i	i
O=C(COC(=O)C1CSC2(c3ccc(F)cc3)CCC(=O)N12)NC(=O)NC1CCCC1 (centres undefined)	i	i	i	i	i	i
CCCc1cc(-c2nc(-c3ccc(Br)cc3)cs2)ccn1	69	i	i	i	i	i
CN(Cc1c(F)cccc1Cl)C(=O)CNC(=O)c1sc2ccccc2c1Cl	nt	nt	nt	nt	nt	i
CC(C)=CCc1c(O)cc(O)c2c1OC(c1ccc(O)cc1)CC2=O (centres undefined)	nt	nt	nt	i	nt	i
CC(C)CC(NC(=O)C(COC(C)(C)C)NC(=O)C(Cc1ccc(O)cc1)NC(=O)C(CO)NC(=O)C(Cc1c[nH]c2ccccc12)NC(=O)C(Cc1cnc[nH]1)NC(=O)C1CCC(=O)N1)C(=O)N[C@@H](CCCN=C(N)N)C(=O)N1CCCC1C(=O)NNC(N)=O (some centres undefined)	nt	nt	nt	i	nt	nt
CCC(NS(=O)(=O)c1ccc2c(c1)NC(=O)C(C)C(=O)N2)c1cccs1 (centres undefined)	nt	nt	nt	nt	nt	i

Source: PubChem BioAssay
